Experimental data: ChEMBL document CHEMBL5303300, “EUbOPEN Chemogenomics Library - Multiplex” (2023)
Several values for one entry are separate records, joined by “and”; a condition that tells them apart may be missing. Identical values can stand only once.

System: HEK-293T
Test: Multiplex assay against HEK293T
Type: toxicity, cell-based
Details: human, number of replicates 2
Summary of the method: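 Live cells carried four stains from seeding: Hoechst33342, BioTracker Green Microtubule Cytoskeleton Dye, MitoTracker Red and Annexin V Alexa Fluor 680. They were imaged on a CQ1 microscope at 37°C and 5% CO2 after compound addition. Using CellPathfinder machine-learning gating, cells were split into Hoechst high-intensity objects or normal cells, normal cells into healthy, pyknosed or fragmented nuclei, and pyknosed cells into mitotic or apoptotic; tubulin, mitochondrial-mass and membrane-permeability phenotypes are per cents of healthy-nucleus cells.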

[1] = 12 h, 1 µM, compound concentration 1 uM
[2] = 12 h, 10 µM, compound concentration 10 uM
[3] = 24 h, 1 µM, compound concentration 1 uM
[4] = 24 h, 10 µM, compound concentration 10 uM
[5] = 48 h, 1 µM, compound concentration 1 uM
[6] = 48 h, 10 µM, compound concentration 10 uM

## COc1cc(C(=O)NC2CCN(C)CC2)ccc1Nc1ncc(C(F)(F)F)c(NCc2ccc(C)cc2N(C)S(C)(=O)=O)n1.O=CO.O=CO
[1]
  Population Apoptotic (%): 57% and 71%
  Population Fragmented Nuclei (%): 5% and 6%
  Population Healthy Nuclei (%): 81% and 84%
  Population Hoechst High Intensity Objects (%): 13% and 16%
  Population Membrane Permeable-Phenotype (%): 4% and 0%
  Population Mitochondria Different-Phenotype (%): 50% and 59%
  Population Mitotic Cells (%): 42% and 28%
  Population Normal (%): 86% and 83%
  Population Pyknosed Nuclei (%): 13% and 9%
  Population Tubulin-Different-Phenotype (%): 89% and 95%
  Total Cell Count: 378 and 461
[2]
  Population Apoptotic (%): 86% and 89%
  Population Fragmented Nuclei (%): 7% and 6%
  Population Healthy Nuclei (%): 45% and 62%
  Population Hoechst High Intensity Objects (%): 23%
  Population Membrane Permeable-Phenotype (%): 6% and 0%
  Population Mitochondria Different-Phenotype (%): 74% and 85%
  Population Mitotic Cells (%): 13% and 10%
  Population Normal (%): 76%
  Population Pyknosed Nuclei (%): 47% and 31%
  Population Tubulin-Different-Phenotype (%): 87% and 92%
  Total Cell Count: 288 and 266
[3]
  Population Apoptotic (%): 73% and 60%
  Population Fragmented Nuclei (%): 9% and 10%
  Population Healthy Nuclei (%): 83% and 80%
  Population Hoechst High Intensity Objects (%): 12%
  Population Membrane Permeable-Phenotype (%): 5% and 1%
  Population Mitochondria Different-Phenotype (%): 17%
  Population Mitotic Cells (%): 26% and 40%
  Population Normal (%): 87%
  Population Pyknosed Nuclei (%): 7% and 8%
  Population Tubulin-Different-Phenotype (%): 70% and 79%
  Total Cell Count: 658 and 751
[4]
  Population Apoptotic (%): 84% and 81%
  Population Fragmented Nuclei (%): 8% and 3%
  Population Healthy Nuclei (%): 35% and 51%
  Population Hoechst High Intensity Objects (%): 22% and 23%
  Population Membrane Permeable-Phenotype (%): 7% and 5%
  Population Mitochondria Different-Phenotype (%): 71% and 68%
  Population Mitotic Cells (%): 15% and 18%
  Population Normal (%): 77% and 76%
  Population Pyknosed Nuclei (%): 55% and 44%
  Population Tubulin-Different-Phenotype (%): 86% and 95%
  Total Cell Count: 363 and 344
[5]
  Population Apoptotic (%): 41% and 21%
  Population Fragmented Nuclei (%): 15% and 16%
  Population Healthy Nuclei (%): 81% and 79%
  Population Hoechst High Intensity Objects (%): 16% and 14%
  Population Membrane Permeable-Phenotype (%): 1% and 3%
  Population Mitochondria Different-Phenotype (%): 3% and 1%
  Population Mitotic Cells (%): 58% and 78%
  Population Normal (%): 83% and 85%
  Population Pyknosed Nuclei (%): 3%
  Population Tubulin-Different-Phenotype (%): 51% and 37%
  Total Cell Count: 1721 and 1697
[6]
  Population Apoptotic (%): 82% and 77%
  Population Fragmented Nuclei (%): 8% and 4%
  Population Healthy Nuclei (%): 22% and 25%
  Population Hoechst High Intensity Objects (%): 25% and 22%
  Population Membrane Permeable-Phenotype (%): 4% and 2%
  Population Mitochondria Different-Phenotype (%): 55% and 76%
  Population Mitotic Cells (%): 17% and 22%
  Population Normal (%): 74% and 77%
  Population Pyknosed Nuclei (%): 68% and 69%
  Population Tubulin-Different-Phenotype (%): 93% and 95%
  Total Cell Count: 374 and 336

## CCNc1ccc(-c2nn(-c3ccccc3C)c3c2C(C)Cc2nc(NC(=O)OC)sc2-3)cn1.O=C(O)C(F)(F)F (configuration not stated)
[1]
  Population Apoptotic (%): 69% and 60%
  Population Fragmented Nuclei (%): 4% and 5%
  Population Healthy Nuclei (%): 86% and 81%
  Population Hoechst High Intensity Objects (%): 11% and 12%
  Population Membrane Permeable-Phenotype (%): 2%
  Population Mitochondria Different-Phenotype (%): 45% and 38%
  Population Mitotic Cells (%): 30% and 39%
  Population Normal (%): 88% and 87%
  Population Pyknosed Nuclei (%): 8% and 13%
  Population Tubulin-Different-Phenotype (%): 74% and 65%
  Total Cell Count: 430 and 487
[2]
  Population Apoptotic (%): 73% and 72%
  Population Fragmented Nuclei (%): 3% and 4%
  Population Healthy Nuclei (%): 85% and 79%
  Population Hoechst High Intensity Objects (%): 10%
  Population Membrane Permeable-Phenotype (%): 3%
  Population Mitochondria Different-Phenotype (%): 74% and 79%
  Population Mitotic Cells (%): 26% and 27%
  Population Normal (%): 89%
  Population Pyknosed Nuclei (%): 10% and 16%
  Population Tubulin-Different-Phenotype (%): 94% and 96%
  Total Cell Count: 308 and 225
[3]
  Population Apoptotic (%): 58% and 82%
  Population Fragmented Nuclei (%): 5%
  Population Healthy Nuclei (%): 82% and 81%
  Population Hoechst High Intensity Objects (%): 26% and 16%
  Population Membrane Permeable-Phenotype (%): 0%
  Population Mitochondria Different-Phenotype (%): 44% and 63%
  Population Mitotic Cells (%): 41% and 17%
  Population Normal (%): 73% and 83%
  Population Pyknosed Nuclei (%): 11% and 12%
  Population Tubulin-Different-Phenotype (%): 72% and 85%
  Total Cell Count: 409 and 322
[4]
  Population Apoptotic (%): 54% and 66%
  Population Fragmented Nuclei (%): 6% and 5%
  Population Healthy Nuclei (%): 76% and 74%
  Population Hoechst High Intensity Objects (%): 13% and 16%
  Population Membrane Permeable-Phenotype (%): 1%
  Population Mitochondria Different-Phenotype (%): 86% and 85%
  Population Mitotic Cells (%): 45% and 33%
  Population Normal (%): 86% and 83%
  Population Pyknosed Nuclei (%): 16% and 19%
  Population Tubulin-Different-Phenotype (%): 89% and 95%
  Total Cell Count: 234 and 199
[5]
  Population Apoptotic (%): 75% and 85%
  Population Fragmented Nuclei (%): 11%
  Population Healthy Nuclei (%): 69% and 74%
  Population Hoechst High Intensity Objects (%): 28% and 29%
  Population Membrane Permeable-Phenotype (%): 0%
  Population Mitochondria Different-Phenotype (%): 43% and 50%
  Population Mitotic Cells (%): 24% and 14%
  Population Normal (%): 71% and 70%
  Population Pyknosed Nuclei (%): 19% and 14%
  Population Tubulin-Different-Phenotype (%): 75% and 80%
  Total Cell Count: 418 and 399
[6]
  Population Apoptotic (%): 73% and 66%
  Population Fragmented Nuclei (%): 5% and 3%
  Population Healthy Nuclei (%): 86% and 81%
  Population Hoechst High Intensity Objects (%): 19% and 13%
  Population Membrane Permeable-Phenotype (%): 2% and 1%
  Population Mitochondria Different-Phenotype (%): 83% and 80%
  Population Mitotic Cells (%): 26% and 33%
  Population Normal (%): 80% and 86%
  Population Pyknosed Nuclei (%): 7% and 15%
  Population Tubulin-Different-Phenotype (%): 89% and 93%
  Total Cell Count: 239 and 207
